Legend:
[1] = molecular target: T1, Bombesin receptor subtype-3 (Mus musculus) (UniProt O54798); experiment: Agonist activity at mouse BRS3 by functional assay relative to control
T1 sequence (whole entry): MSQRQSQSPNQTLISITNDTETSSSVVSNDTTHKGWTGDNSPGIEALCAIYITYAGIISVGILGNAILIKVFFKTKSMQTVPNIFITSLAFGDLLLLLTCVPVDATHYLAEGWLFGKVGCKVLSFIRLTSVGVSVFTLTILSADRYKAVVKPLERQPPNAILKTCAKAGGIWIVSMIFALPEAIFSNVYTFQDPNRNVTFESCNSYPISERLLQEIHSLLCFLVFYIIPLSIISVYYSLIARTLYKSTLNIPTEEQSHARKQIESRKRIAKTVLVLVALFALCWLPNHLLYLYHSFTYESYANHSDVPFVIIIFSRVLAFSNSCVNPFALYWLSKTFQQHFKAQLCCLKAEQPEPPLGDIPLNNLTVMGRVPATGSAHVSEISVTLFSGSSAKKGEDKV
Summary of the method: (§1)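 HEK293AEQ cells expressing mouse BRS-3; bioluminescence read against log molar compound concentration. EC50 taken as the inflection point of the sigmoidal curve and normalized to the EC50 of an internal standard. Values under 2 µM with standard errors are means of at least three experiments; duplicate data are reported individually.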

[2] = molecular target: T2, Bombesin receptor subtype-3 (Mus musculus, UniProt O54798); experiment: Agonist activity at mouse BRS3 by functional assay; summary of the method: as §1
T2 sequence (O54798 whole entry): T1 sequence (whole entry)

[3] = molecular target: T3, Bombesin receptor subtype-3 (Homo sapiens, UniProt P32247); experiment: Agonist activity at human BRS3 by functional assay
T3 sequence (P32247 whole entry): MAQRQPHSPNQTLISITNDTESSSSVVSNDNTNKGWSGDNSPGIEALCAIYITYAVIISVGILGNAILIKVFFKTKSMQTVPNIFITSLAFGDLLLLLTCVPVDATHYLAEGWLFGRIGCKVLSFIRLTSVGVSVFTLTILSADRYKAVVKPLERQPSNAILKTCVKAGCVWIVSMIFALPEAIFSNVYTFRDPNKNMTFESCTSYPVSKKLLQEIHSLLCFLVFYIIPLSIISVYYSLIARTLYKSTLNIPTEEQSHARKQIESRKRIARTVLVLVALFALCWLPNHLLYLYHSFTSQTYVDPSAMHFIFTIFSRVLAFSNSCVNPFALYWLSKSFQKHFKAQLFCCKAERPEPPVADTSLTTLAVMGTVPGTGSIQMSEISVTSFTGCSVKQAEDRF

[4] = molecular target: T3, Bombesin receptor subtype-3; experiment: Binding affinity to human BRS3
[5] = Bioavailability in Sprague-Dawley rat at 1 mg/kg, iv or 4 mg/kg, po; format: ADME, organism-based; conditions: in vivo
Summary of the method: (§2)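 Male Sprague–Dawley rats. Blood collected at various time points into lithium heparin tubes and centrifuged; plasma stored at -70 °C until analysis. Plasma extracted by protein precipitation and quantified by LC/MS/MS.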

[6] = Cmax in Sprague-Dawley rat at 1 mg/kg, iv or 4 mg/kg, po by LC/MS/MS; format: ADME, organism-based; conditions: in vivo; summary of the method: as §2
[7] = Half life in Sprague-Dawley rat at 1 mg/kg, iv or 4 mg/kg, po; format: ADME, organism-based; conditions: in vivo; summary of the method: as §2
[8] = Mean residence time in Sprague-Dawley rat at 1 mg/kg, iv or 4 mg/kg, po; format: ADME, organism-based; conditions: in vivo; summary of the method: as §2
[9] = Volume of distribution at steady state in Sprague-Dawley rat at 1 mg/kg, iv or 4 mg/kg, po; format: ADME, organism-based; conditions: in vivo, read-out: Vdss; summary of the method: as §2
[10] = Plasma clearance in Sprague-Dawley rat at 1 mg/kg, iv or 4 mg/kg, po; format: ADME, organism-based; summary of the method: as §2
[11] = molecular target: Gastrin-releasing peptide receptor (Homo sapiens) (UniProt P30550)
Gastrin-releasing peptide receptor (Homo sapiens), sequence (P30550 whole entry, looked up): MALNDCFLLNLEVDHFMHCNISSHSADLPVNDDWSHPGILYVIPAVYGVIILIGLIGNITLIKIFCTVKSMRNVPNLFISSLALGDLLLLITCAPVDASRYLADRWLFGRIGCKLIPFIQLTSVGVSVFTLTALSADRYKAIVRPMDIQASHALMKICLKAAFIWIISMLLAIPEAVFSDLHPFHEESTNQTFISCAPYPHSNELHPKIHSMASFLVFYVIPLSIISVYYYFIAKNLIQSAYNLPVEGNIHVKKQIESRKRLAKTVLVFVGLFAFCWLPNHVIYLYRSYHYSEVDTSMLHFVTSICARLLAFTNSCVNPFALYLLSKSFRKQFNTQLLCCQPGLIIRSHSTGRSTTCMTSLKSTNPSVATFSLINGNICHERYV

[12] = molecular target: Neuromedin-B receptor (Homo sapiens) (UniProt P28336)
Neuromedin-B receptor (Homo sapiens), sequence (P28336 whole entry, looked up): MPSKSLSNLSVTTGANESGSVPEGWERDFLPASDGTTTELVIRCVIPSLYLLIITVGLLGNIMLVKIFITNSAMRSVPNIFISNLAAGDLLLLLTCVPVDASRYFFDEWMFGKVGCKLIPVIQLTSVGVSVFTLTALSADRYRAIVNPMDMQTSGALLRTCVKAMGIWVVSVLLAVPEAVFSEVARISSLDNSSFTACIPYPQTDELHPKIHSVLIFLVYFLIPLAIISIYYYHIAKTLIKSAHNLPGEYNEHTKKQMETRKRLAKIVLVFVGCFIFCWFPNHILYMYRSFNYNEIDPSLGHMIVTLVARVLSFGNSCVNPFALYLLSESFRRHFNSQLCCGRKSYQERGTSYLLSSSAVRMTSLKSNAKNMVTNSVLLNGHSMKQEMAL

[13] = molecular target: T3, Bombesin receptor subtype-3; experiment: Agonist activity at human BRS3 expressed in HEK293AEQ cells using 10 uM dy-peptide by bioluminescence assay
[14] = molecular target: T3, Bombesin receptor subtype-3

SMILES | Activity [1] [%] | EC50 [2] [nM] | EC50 [3] [nM] | IC50 [4] [nM] | other results
CC(C)(C)NC(=O)NS(=O)(=O)c1cnccc1O[C@@H]1C[C@@H]2CC[C@H]1C2 | 77 | 320 | 1600 | 880 | –
CC(C)NC(=O)NS(=O)(=O)c1cnccc1N[C@H]1C[C@H]2CC[C@@H]1C2 (racemic) | 86 | 98 | 940 | 820 | –
CC(C)(C)NC(=O)NS(=O)(=O)c1ccccc1N[C@@H]1C[C@H]2CC[C@@H]1C2 (racemic) | 91 | 340 | 6400 | 6200 | –
CC(C)(C)c1csc(NS(=O)(=O)c2cnccc2N[C@@H]2C[C@H]3CC[C@@H]2C3)n1 (racemic) | 81 | 200 | 2100 | 2500 | –
CC(C)(C)NC(=O)NS(=O)(=O)c1cnccc1NC1CC2CCC1C2 (racemic) | – | – | – | – | bioavailability [5]: 100%; Cmax [6]: 7 µM; half-life [7]: 288 min; MRT [8]: 39.6 min; Vd [9]: 0.57 L/kg; clearance [10]: 14 mL/min/kg
CC(C)(C)NC(=O)NS(=O)(=O)c1cnccc1N[C@H]1CN2CCC1CC2 | 0 | > 10000 | > 10000 | > 10000 | –
CC(C)(C)NC(=O)NS(=O)(=O)c1cnccc1NN1CCCC1 | 5 | > 10000 | > 10000 | > 10000 | –
CC(C)(C)c1cc(NS(=O)(=O)c2cnccc2N[C@@H]2C[C@H]3CC[C@@H]2C3)[nH]n1 (racemic) | 113 | 270 | 4000 | 250 | –
CC(C)(C)NC(=O)NS(=O)(=O)c1cnccc1N[C@@H]1C[C@H]2CC[C@@H]1C2 [listing 1 of 2 here] | – | 21 | 55 | 68 | –
CC(C)(C)NC(=O)NS(=O)(=O)c1cnccc1NC(C)(C)c1ccccc1 | 43 | 4300 | 8100 | 3000 | –
CC(C)(C)NC(=N)NS(=O)(=O)c1cnccc1N[C@@H]1C[C@H]2CC[C@@H]1C2 (racemic) | 13 | 7000 | > 10000 | 9700 | –
CC(C)(C)NC(=O)NS(=O)(=O)c1cnccc1N[C@@H]1C[C@H]2CC[C@]1(C)C2(C)C | 88 | 90 | 1700 | 660 | –
CC(C)c1n[nH]c(NS(=O)(=O)c2cnccc2N[C@@H]2C[C@H]3CC[C@@H]2C3)n1 (racemic) | 72 | 410 | 4000 | 770 | –
CC(C)(C)NC(=O)NS(=O)(=O)c1cnccc1N[C@H]1C[C@H]2CC[C@@H]1C2 (racemic) | 91 | 49 | 160 | 230 | –
O=S(=O)(Nc1nc(C2CCC2)n[nH]1)c1cnccc1NC1CC2CCC1C2 (single isomer, unassigned) [listing 1 of 2 here] | 88 | – | – | – | –
CC(C)(C)NC(=O)NS(=O)(=O)c1cnccc1N[C@H]1C[C@@H]2CC[C@H]1C2 | 93 | 110 | 720 | 630 | –
CC(C)(C)NC(=O)NS(=O)(=O)c1cnccc1NC1CCc2ccccc21 (racemic) | 63 | 1300 | 6800 | 3800 | –
CC(C)(C)c1cccc(NS(=O)(=O)c2cnccc2N[C@@H]2C[C@H]3CC[C@@H]2C3)c1 (racemic) | 102 | 160 | 2600 | 520 | –
O=S(=O)(Nc1nc(C2CCC2)n[nH]1)c1cnccc1NC1CC2CCC1C2 (single isomer, unassigned; faster eluting) [listing 1 of 2 here] | – | 51 | 380 | 68 | –
CC(C)NC(=O)NS(=O)(=O)c1cnccc1N[C@@H]1C[C@H]2CC[C@@H]1C2 (racemic) | 88 | 86 | 440 | 510 | –
CC(C)(C)NC(=O)NS(=O)(=O)c1cnccc1NC1CC2CCC1C2 (centres undefined) | – | – | – | – | EC50 [11]: > 10000 nM; EC50 [12]: > 10000 nM

SMILES | Activity [1] [%] | EC50 [2] [nM] | EC50 [3] [nM] | IC50 [4] [nM] | other results
CC(C)(C)NC(=O)NS(=O)(=O)c1cnccc1N[C@@H]1C[C@H]2CC[C@@H]1C2 (racemic) [listing 1 of 2 here] | 101 | – | – | – | –
CC(C)NC(=O)NS(=O)(=O)c1cnccc1NC1CC2CCC1C2 (centres undefined) | – | – | – | – | EC50 [13]: 220 nM; IC50 [14]: 600 nM
O=S(=O)(Nc1nnc(C2CCC2)[nH]1)c1cnccc1N[C@@H]1C[C@H]2CC[C@@H]1C2 (racemic) | – | 170 | 1200 | 290 | –
CC(C)(C)NC(=O)NS(=O)(=O)c1cnccc1N[C@H]1C[C@H]2CC[C@]1(C)C2(C)C | 82 | 33 | 450 | 300 | –
CC(C)(C)CC(=O)NS(=O)(=O)c1cnccc1N[C@@H]1C[C@H]2CC[C@@H]1C2 (racemic) | 61 | 4900 | 8300 | > 10000 | –
CCC(C)(C)NC(=O)NS(=O)(=O)c1cnccc1N[C@@H]1C[C@H]2CC[C@@H]1C2 (racemic) | 108 | 13 | 51 | 75 | –
O=S(=O)(Nc1nc(C2CCC2)n[nH]1)c1cnccc1N[C@@H]1C[C@H]2CC[C@@H]1C2 (racemic) | 84 | – | – | – | –
CC(C)(C)NC(=O)NS(=O)(=O)c1cnccc1N[C@@H]1C[C@H]2CC[C@@H]1C2 [listing 2 of 2 here] | 100 | – | – | – | –
CN(C(=O)NS(=O)(=O)c1cnccc1N[C@@H]1C[C@H]2CC[C@@H]1C2)C(C)(C)C (racemic) | 96 | 180 | 640 | 650 | –
O=S(=O)(Nc1nc(C2CCC2)n[nH]1)c1cnccc1NC1CC2CCC1C2 (single isomer, unassigned; faster eluting) [listing 2 of 2 here] | 87 | – | – | – | –
CC(C)(C)OC(=O)NS(=O)(=O)c1cnccc1N[C@@H]1C[C@H]2CC[C@@H]1C2 (racemic) | 89 | 590 | 8200 | > 10000 | –
CC(C)(C)CC(C)(C)NC(=O)NS(=O)(=O)c1cnccc1N[C@@H]1C[C@H]2CC[C@@H]1C2 (racemic) | 102 | 100 | 350 | 530 | –
CN(C(=O)NC(C)(C)C)S(=O)(=O)c1cnccc1N[C@@H]1C[C@H]2CC[C@@H]1C2 (racemic) | 49 | 6500 | 8300 | 6700 | –
O=C(NC12CC3CC(CC(C3)C1)C2)NS(=O)(=O)c1cnccc1N[C@@H]1C[C@H]2CC[C@@H]1C2 (mixture of isomers) | 55 | 39 | 220 | 310 | –
CC(C)(C)NC(=O)NS(=O)(=O)c1cnccc1NC1CCCCC1 | 90 | 260 | 450 | 400 | –
O=S(=O)(Nc1nc(C2CCC2)n[nH]1)c1cnccc1NC1CC2CCC1C2 (single isomer, unassigned) [listing 2 of 2 here] | – | 190 | 1700 | 310 | –
CC(C)(C)NC(=O)NS(=O)(=O)c1cnccc1N[C@@H]1C[C@H]2CC[C@@H]1C2 (racemic) [listing 2 of 2 here] | – | 28 | 81 | 100 | –
CC(C)(C)NC(=O)NS(=O)(=O)c1cnccc1O[C@@H]1C[C@H]2CC[C@@H]1C2 (racemic) | 92 | 320 | 1200 | 990 | –
CCC(C)(C)NC(=O)NS(=O)(=O)c1cnccc1NC1CC2CCC1C2 (racemic) | – | – | – | – | bioavailability [5]: 41%; Cmax [6]: 2 µM; half-life [7]: 15 min; MRT [8]: 11.4 min; Vd [9]: 0.3 L/kg; clearance [10]: 26 mL/min/kg
CC(C)(C)NC(=O)NS(=O)(=O)c1cnccc1NCc1ccccc1 | 20 | 6900 | 7500 | > 10000 | –
